# High-throughput results from PubChem.
# In the library only some 3.7% were active in any assay of this set; here they are far more common.
# KCNQ1 block: blocks the human KCNQ1 potassium channel; B-score at 10 µM; AID 2642; CHO-K1 KCNQ1, FluxOR thallium flux fluorescence; stronger effect = higher value; 310,000 compounds, 1.3% hits;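 active means compounds whose thallium flux B-score, printed positive for inhibition, exceeds three library SD while starting fluorescence stays within three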;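 further: channel opened by potassium depolarization with thallium stimulus after 20 min compound exposure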
# hERG protect: compounds protecting human hERG from proarrhythmic drug block; Q12809; CHO-hERG, FluxOR thallium flux, dofetilide IC70 present; activation (rescue from dofetilide block), less the hit threshold, % at 10 µM; 310,000 compounds, 0.51% hits; AID 1511;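 active means activation above the mean of controls blocked by dofetilide plus 5 SD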;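 further: thallium influx through hERG after potassium depolarization seen as dye fluorescence rise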
# KCNQ1 pot: human KCNQ1 channel potentiation or activation. B-score at 10 µM. 310,000 compounds, 0.35% hits. AID 2648. P51787. CHO-K1 KCNQ1, thallium flux FluxOR fluorescence; stronger effect = higher value;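 active means fluorescence ratio B-score, a plate-corrected score, at least three library SD, with initial intensity B-score within 5 SD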
#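 Assay system: CHO-K1 cells stably expressing KCNQ1; Medium: assay buffer with matched DMSO; Also added: K+/Tl+ depolarizing stimulus; Dosing: single dose; Timing: dye 90 min, compound 20 min, room temperature; Measured by: kinetic FluxOR thallium fluorescence, 10-s 1-Hz baseline, 110-s post-stimulus read; Read-out: peak-minus-minimum fluorescence over initial fluorescence, negative-control normalized, B-scored.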
# KCNK9 block: human KCNK9 channel inhibition | HEK293 KCNK9, FluxOR thallium flux fluorescence; stronger effect = lower value | B-score at 10 µM | AID 488922 | Q9NPC2 | 310,000 compounds, 1.2% hits;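 active means ratio B-score over 3 SD below the library mean, with starting fluorescence within 5 SD of its mean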;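 further: negative B-score means less thallium flux so channel inhibition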
# KCNK3 block: human KCNK3 channel inhibition, primary screen; CHO-KCNK3 thallium flux, FluxOR fluorescence; stronger effect = lower value; AID 602410; O14649; 340,000 compounds, 0.84% hits; B-score at 10 µM;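 active means B-score under library mean minus 4 SD, starting fluorescence ratio at most library mean plus 5 SD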;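 further: more negative B-score means stronger inhibition of thallium flux through KCNK3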
# Target sequence (O14649 whole entry, looked up): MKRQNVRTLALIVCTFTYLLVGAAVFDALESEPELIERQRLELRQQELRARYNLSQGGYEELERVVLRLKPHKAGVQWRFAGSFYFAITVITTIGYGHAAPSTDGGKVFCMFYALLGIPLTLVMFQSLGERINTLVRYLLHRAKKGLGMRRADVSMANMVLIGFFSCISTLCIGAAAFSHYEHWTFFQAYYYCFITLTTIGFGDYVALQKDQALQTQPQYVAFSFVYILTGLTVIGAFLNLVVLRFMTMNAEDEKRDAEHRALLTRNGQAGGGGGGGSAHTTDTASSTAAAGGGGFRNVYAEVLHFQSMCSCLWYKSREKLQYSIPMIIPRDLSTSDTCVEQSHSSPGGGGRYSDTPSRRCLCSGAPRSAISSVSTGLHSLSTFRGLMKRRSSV
# Kir21 block: blocks the mouse Kir2.1 inward-rectifier potassium channel. B-score at 10 µM. P35561. 310,000 compounds, 0.85% hits. HEK293-Kir2.1, FluxOR thallium flux fluorescence; stronger effect = lower value;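 active means fluorescence ratio B-score at or below minus 3 SD of library scores, with starting-brightness B-score within 2 SD, cut at about -4.2 in these data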;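 further: channel flux triggered by added potassium and thallium sulfate stimulus; B-score of peak minus minimum fluorescence over baseline after thallium stimulus; more negative B-score means stronger Kir2.1 block with less thallium influx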
# * hit, by the source's call; i = inactive; · = not tested or not shown.
SMILES,KCNQ1 block,hERG protect,KCNQ1 pot,KCNK9 block,KCNK3 block,Kir21 block
O=C(N/N=C/c1cccs1)c1ccccn1,i,-1.3,i,i,i,-0.21
O=C(Nc1cccc([N+](=O)[O-])c1)NC1CCCCCCC1,7*,-18.1,i,i,i,1.5
CCOc1ccccc1NC(=O)c1ccccc1-c1ccccc1,i,-4.1,i,i,i,-4.85*
CC(C)NC(=S)NC(c1ccccc1)(c1ccccc1)c1ccccc1,10*,-4.5,i,i,i,0.44
N/C(=N\OC(=O)C1CCCCC1)c1ccccn1,i,-10.4,i,i,i,-2.3
Cc1onc(-c2c(Cl)cccc2Cl)c1C(=O)N1CCOCC1,i,-4.4,i,i,i,0.24
CC(C)C(C)NC(=O)COc1ccc(OCc2ccccc2)cc1 (centres undefined),i,-11.4,i,i,i,1.82
CC(C)NC(=O)/C(C#N)=C/c1ccc(N(C)C)o1,7*,-13.8,i,i,i,-3.71
Cc1ccccc1C(=O)NC(CC(C)C)C(=O)OCC(=O)c1c(N)n(C)c(=O)n(C)c1=O (centres undefined),i,-9.6,i,i,i,1.33
Cc1cc(C)c(S(=O)(=O)c2ccccc2)c(OC(=O)c2c(F)cccc2F)n1,i,-6.4,i,i,i,-3.16
O=C(NCc1ccc(F)cc1)C1CCCN1C(=O)Nc1cccc(F)c1 (centres undefined),i,-9.1,i,i,i,-0.61
CC(=O)Nc1ccc(C(=O)OCC(=O)Nc2ccccc2Sc2ccccc2)cc1,i,-5.9,i,-7.18*,i,-1.04
CCOC(=O)c1sc(SC)c2c1CCCC2=O,i,-2.8,i,i,i,0.43
Cc1ccc(OCC(O)Cn2c(=N)n(CCN3CCCCC3)c3ccccc32)cc1 (centres undefined),i,-18.9,i,i,i,-4.27*
C[C@H](NS(=O)(=O)OCC(Cl)(Cl)Cl)C1CC1c1ccccc1 (some centres undefined),6*,-10.2,i,i,i,1.09
Cc1cc(C)c(S(=O)(=O)N2CCOCC2)c(C)c1N(C)S(=O)(=O)c1ccccc1,i,-16.1,i,i,i,-0.2
CCCCCCOC(=O)C(C#N)c1nc2ccccc2nc1N1CCN(CC)CC1 (centres undefined),7*,-28.4,i,i,i,1.19
CCCCCn1nnc2c(=O)oc3ccccc3c21,i,-6.9,i,i,i,1.15
N#Cc1ccc(C2=NC(C(F)(F)F)(C(F)(F)F)c3c(n(Cc4ccco4)c(=O)[nH]c3=O)N2)cc1,7*,-17.4,i,i,i,0.47
COc1ccccc1C(=O)NCCSCc1c(F)cccc1Cl,i,-10.9,i,i,i,-1.27
CN(/N=C/c1cc(Br)cc(Br)c1O)c1cccc(C(F)(F)F)n1,i,-8.1,i,-7.14*,i,-1.65
O=C(Nc1cccc(C(F)(F)F)c1)C12CC3CC(CC(C3)C1)C2,i,5.0*,i,i,i,0.28
Cc1cc(CN(C)C(=O)c2cc(COc3ccc(C)c(C)c3)on2)on1,i,-13.6,i,i,i,-1.22
CCN(CC)CCCNC(=O)c1cc2c(Cl)nc3ccccc3c2s1,i,-11.6,i,i,i,-0.89
CCc1ccn2cc(-c3ccc4c(c3)OCO4)nc2c1,i,-7.2,i,-7.32*,i,1.88
SMILES,KCNQ1 block,hERG protect,KCNQ1 pot,KCNK9 block,KCNK3 block,Kir21 block
Cc1ccc2c(c1)-c1ncc(C(=O)c3cc(Br)ccc3O)cc1CO2,8*,-14.5,i,-8.89*,·,-0.04
Cc1cccc(-n2c(SCC(=O)c3c(N)n(C4CC4)c(=O)[nH]c3=O)nnc2N2CCOCC2)c1,·,·,·,·,i,·
COc1ccc(NC(=O)c2cncc(Br)c2)cc1S(=O)(=O)N1CCCCC1,i,-7.1,i,i,i,0.51
CC(C)(C)C(=O)Cn1c(=N)n(Cc2ccccc2Cl)c2ccccc21,i,-8.3,i,i,i,-0.28
Cc1ccc(C)c(N2CCN(CCCNC(=O)Cn3cccc3C(=O)c3ccccc3C)CC2)c1,i,-26.8,i,i,i,-7.42*
C/C=C/c1ccc(OCC(O)CNCCc2ccc(OC)cc2)c(OC)c1 (centres undefined),i,-11.2,i,i,i,-5.95*
CCOC(=O)c1c(C)n(C)c2ccc(O)c(CN3CCC(C)CC3)c12,i,-12.7,i,i,i,-2.69
C/C(=C/c1ccccc1)C(=O)N1CCN(c2ccccc2F)CC1,i,-2.3,i,i,i,0.63
C=CCc1cc(Cl)ccc1OCCOCCNCCOC,i,-4.6,i,i,i,-5.91*
CCOC(=O)/C(=N/Nc1ccc(Br)cc1)N1CC(C)OC(C)C1 (centres undefined),·,·,·,·,-8.72*,·
COC(=O)c1cc2sccc2n1Cc1ccc(C)cc1,i,-10.0,i,-7.96*,i,-0.02
COc1cc(C(C[N+](=O)[O-])c2c(-c3ccccc3)cc3ccccn23)cc(OC)c1OC (centres undefined),i,-4.1,i,-7.87*,i,1.21
CN(C)CCOC(C1CCCCC1)C1CCCCC1,i,-8.1,i,i,i,-4.59*
COc1ccc(-c2csc(NC(=S)NC(=O)c3cccs3)n2)cc1Br,i,8.6*,9*,i,i,-0.09
CC(C(=O)NCCCc1ccccc1)n1cccc1C(=O)c1ccccc1 (centres undefined),i,-10.7,i,i,i,-6.43*
O=C1CCSc2ccc(Cl)cc2N1Cc1ccc(Cl)cc1,i,-10.9,i,-7.61*,i,-2.22
Cc1ccc2c(c1)C1CN(C)CCC1N2C(=O)Nc1ccc(Cl)cc1 (centres undefined),7*,-8.1,i,i,i,-0.26
c1cc(C2CCN(Cc3nc(-c4ccc5c(c4)OCO5)no3)CC2)ccn1,i,-16.3,i,i,i,0.51
COCC(=O)N[C@@H]1c2cc(OC)c(OC)cc2C[C@H]1OCc1ccccc1,·,·,·,·,i,·
Cc1ccc(CN2CCC(n3nccc3NC(=O)CCOc3ccccc3)CC2)cc1C,i,-7.0,i,i,i,-2.24
COc1ccccc1/C=C(/C(=O)OCC(=O)NCc1ccccc1)c1ccccc1,7*,-11.9,i,-7.97*,i,0.13
